From PMC8808266 (Photochemistry and photobiology, 2021)

Tests used:
Format in all cases: cell-based, human
A549 cells [1] = test: Colocalization / co-incubation with Cy3-cRGDfK; conditions: co-incubation with 1 μM Cy3-cRGDfK, 1 μM probe, 30 min
Summary of the method: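 Live A549 cells at 70% confluency in chambered slides were co-incubated 30 min at 37 °C with 1 μM Cy3-cRGDfK plus 1 μM test compound in medium. They were then PBS-washed ×3, Hoechst-stained (3 μM, 10 min, RT) and imaged by epifluorescence (TxRed and Cy5.5 filters). After 10-pixel rolling-ball background subtraction, Pearson's correlation coefficient was computed and reported as average ± SEM.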

HT-1080 cells = test: Fluorescence cell microscopy, probe uptake; conditions: 1 μM probe, 30 min, 37 °C, compared to control probes
Summary of the method: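 HT-1080 cells were kept in EMEM with 10% FBS, 0.1 mM NEAA, 1.5 g/L bicarbonate, 1 mM pyruvate and 1% pen/strep (37 °C, 5% CO2), then grown to 70% confluency. They were exposed to 1 μM probe in medium for 30 min at 37 °C, washed ×3 with PBS, fixed in cold 4% PFA, Hoechst-stained and imaged (Cy5.5 filter). Intensity: rolling-ball background subtraction, auto-threshold, average ± SEM.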

OVCAR-4 cells = test: Fluorescence cell microscopy, probe uptake; conditions: 1 μM probe, 30 min, 37 °C, compared to control probes
Summary of the method: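 OVCAR-4 cells were maintained in RPMI-1640 with 10% FBS, 1% L-glutamine and 0.1 mM NEAA (37 °C, 5% CO2), grown to 70% confluency in chambered slides, then given 1 μM probe in medium for 30 min at 37 °C. After 3 PBS washes, they were fixed in cold 4% PFA (20 min, RT), Hoechst-stained (3 μM, 10 min) and imaged by epifluorescence. Mean intensity: 200-pixel rolling-ball subtraction, auto-threshold, average ± SEM.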

A549 cells [2] = test: Competitive blocking study of probe uptake; conditions: repeated many times using fixed and living cells; excess cRGDfK or Cilengitide
Summary of the method: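 A549 cells at 70% confluency on 8-well slides received 200 μM cRGDfK or 50 μM cilengitide 5 min before the test compound; the blocker stayed during a 30 min, 37 °C incubation with 1 μM test compound. Cells were then PBS-washed ×3, fixed in cold 4% PFA (20 min, RT), Hoechst-stained (3 μM) and imaged. Intensity came from 200-pixel rolling-ball background subtraction and auto-threshold, as average ± SEM.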

Substance: DRGDG (bicyclic or more) [SF8(DRGDG)2]
- cell uptake of probe in the presence of Cy3-cRGDfK (A549 cells [1]): did not reduce cell uptake
- probe uptake (mean fluorescence intensity of epifluorescence micrographs) (HT-1080 cells): Enhanced uptake
- probe uptake (mean fluorescence intensity of epifluorescence micrographs) (OVCAR-4 cells): Enhanced uptake
- cell uptake of probe in competition imaging experiments (A549 cells [2]): not reduced
